From ChEMBL document CHEMBL2331322, “Synthesis and antimicrobial activity of some new benzo and naphthonitrile derivatives” (2013)
≈ marks a conversion by molar mass, not a printed value.

What was measured:
Assay type in all cases: functional
Pseudomonas aeruginosa [1] = assay: Antimicrobial activity against Pseudomonas aeruginosa after 24 hrs by microdilution susceptibility test
How it was run: (§1)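 MIC was determined by broth microdilution, using Müller–Hinton broth for bacteria and Sabouraud liquid medium for fungi. Stocks were made in DMF and serially diluted twofold. Wells were inoculated at 10⁶ CFU/mL and plates incubated at 36 °C for 24–48 h, with controls included. Only compounds giving agar-diffusion zones >14 mm were tested.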

Bacillus thuringiensis [2] = assay: Antimicrobial activity against Bacillus thuringiensis at 1 mg/mL after 24 hrs by agar disc diffusion method; conditions: read-out: DIZ
How it was run: (§2)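 Sterile 5 mm filter paper disks were impregnated with test solution in DMF (1 mg/mL) and placed on agar plates seeded with the test organism, in triplicate. Bacteria were incubated at 37 °C for 24 h and fungi for […] (so in the source). The read-out was the average inhibition zone diameter around the disks, in mm.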

Fusarium oxysporum [3] = assay: Antimicrobial activity against Fusarium oxysporum after 48 hrs by microdilution susceptibility test; how it was run: as §1
Bacillus thuringiensis [4] = assay: Antimicrobial activity against Bacillus thuringiensis after 24 hrs by microdilution susceptibility test; how it was run: as §1
Escherichia coli [5] = assay: Antimicrobial activity against Escherichia coli after 24 hrs by microdilution susceptibility test; how it was run: as §1
Botrytis fabae [6] = assay: Antimicrobial activity against Botrytis fabae at 1 mg/mL […] by agar disc diffusion method; conditions: read-out: DIZ
Pseudomonas aeruginosa [7] = assay: Antimicrobial activity against Pseudomonas aeruginosa at 1 mg/mL after 24 hrs by agar disc diffusion method; conditions: read-out: DIZ; how it was run: as §2
Botrytis fabae [8] = assay: Antimicrobial activity against Botrytis fabae after 48 hrs by microdilution susceptibility test; how it was run: as §1
Bacillus subtilis [9] = assay: Antimicrobial activity against Bacillus subtilis at 1 mg/mL after 24 hrs by agar disc diffusion method; conditions: read-out: DIZ; how it was run: as §2
Escherichia coli [10] = assay: Antimicrobial activity against Escherichia coli at 1 mg/mL after 24 hrs by agar disc diffusion method; conditions: read-out: DIZ; how it was run: as §2
Bacillus subtilis [11] = assay: Antimicrobial activity against Bacillus subtilis after 24 hrs by microdilution susceptibility test; how it was run: as §1
Fusarium oxysporum [12] = assay: Antimicrobial activity against Fusarium oxysporum at 1 mg/mL after 48 hrs by agar disc diffusion method; conditions: read-out: DIZ; how it was run: as §2

SMILES	MIC (Pseudomonas aeruginosa [1]) [µg/mL]	zone of inhibition at 1000 µg/mL (Bacillus thuringiensis [2]) [mm]	MIC (Fusarium oxysporum [3]) [µg/mL]	MIC (Bacillus thuringiensis [4]) [µg/mL]	MBC (Escherichia coli [5]) [µg/mL]	MIC (Escherichia coli [5]) [µg/mL]	zone of inhibition at 1000 µg/mL (Botrytis fabae [6]) [mm]	zone of inhibition at 1000 µg/mL (Pseudomonas aeruginosa [7]) [mm]	MIC (Botrytis fabae [8]) [µg/mL]	zone of inhibition at 1000 µg/mL (Bacillus subtilis [9]) [mm]	zone of inhibition at 1000 µg/mL (Escherichia coli [10]) [mm]	MBC (Bacillus subtilis [11]) [µg/mL]	MIC (Bacillus subtilis [11]) [µg/mL]	zone of inhibition at 1000 µg/mL (Fusarium oxysporum [12]) [mm]
CCOC(=O)c1c2[nH]c(=N)c3ccccc3c2nn1-c1ccccc1	50 (≈ 150 µM)	35	50 (≈ 150 µM)	25 (≈ 75.2 µM)	200 (≈ 602 µM)	50 (≈ 150 µM)	20	19	25 (≈ 75.2 µM)	33	20	200 (≈ 602 µM)	25 (≈ 75.2 µM)	33
CCOC(=O)c1c2[nH]c(=N)c3ccccc3c2nn1-c1ccc(Cl)cc1	25 (≈ 68.2 µM)	38	25 (≈ 68.2 µM)	50 (≈ 136 µM)	200 (≈ 545 µM)	50 (≈ 136 µM)	27	33	50 (≈ 136 µM)	33	25	200 (≈ 545 µM)	25 (≈ 68.2 µM)	16
CCOC(=O)c1c2[nH]c(=N)c3ccccc3c2nn1-c1ccc(C)cc1	50 (≈ 144 µM)	20	50 (≈ 144 µM)	50 (≈ 144 µM)	200 (≈ 577 µM)	50 (≈ 144 µM)	16	15	50 (≈ 144 µM)	32	15	200 (≈ 577 µM)	25 (≈ 72.2 µM)	25
CCOC(=O)c1c2[nH]c(=N)c3ccccc3c2nn1-c1ccc(OC)cc1	50 (≈ 138 µM)	37	25 (≈ 69 µM)	25 (≈ 69 µM)	200 (≈ 552 µM)	50 (≈ 138 µM)	19	20	50 (≈ 138 µM)	40	30	200 (≈ 552 µM)	50 (≈ 138 µM)	38
CCOC(=O)c1c2[nH]c(=N)c3ccccc3c2nn1-c1ccc([N+](=O)[O-])cc1	50 (≈ 132 µM)	37	25 (≈ 66.2 µM)	25 (≈ 66.2 µM)	200 (≈ 530 µM)	50 (≈ 132 µM)	20	16	50 (≈ 132 µM)	38	15	200 (≈ 530 µM)	25 (≈ 66.2 µM)	19
N=c1[nH]c2nn(-c3ccccc3)nc2c2ccccc12	50 (≈ 191 µM)	37	25 (≈ 95.7 µM)	25 (≈ 95.7 µM)	200 (≈ 765 µM)	50 (≈ 191 µM)	16	19	25 (≈ 95.7 µM)	33	20	200 (≈ 765 µM)	50 (≈ 191 µM)	20
N=c1[nH]c2nn(-c3ccc(Cl)cc3)nc2c2ccccc12	50 (≈ 169 µM)	38	25 (≈ 84.5 µM)	25 (≈ 84.5 µM)	200 (≈ 676 µM)	50 (≈ 169 µM)	15	19	50 (≈ 169 µM)	32	15	200 (≈ 676 µM)	25 (≈ 84.5 µM)	15
Cc1ccc(-n2nc3[nH]c(=N)c4ccccc4c3n2)cc1	50 (≈ 182 µM)	26	50 (≈ 182 µM)	50 (≈ 182 µM)	200 (≈ 726 µM)	50 (≈ 182 µM)	20	15	50 (≈ 182 µM)	30	15	200 (≈ 726 µM)	50 (≈ 182 µM)	19
COc1ccc(-n2nc3[nH]c(=N)c4ccccc4c3n2)cc1	50 (≈ 172 µM)	35	25 (≈ 85.8 µM)	50 (≈ 172 µM)	200 (≈ 687 µM)	50 (≈ 172 µM)	15	15	25 (≈ 85.8 µM)	33	19	200 (≈ 687 µM)	50 (≈ 172 µM)	19
N=c1[nH]c2nn(-c3ccc([N+](=O)[O-])cc3)nc2c2ccccc12	50 (≈ 163 µM)	38	25 (≈ 81.6 µM)	50 (≈ 163 µM)	200 (≈ 653 µM)	25 (≈ 81.6 µM)	16	15	25 (≈ 81.6 µM)	38	26	200 (≈ 653 µM)	50 (≈ 163 µM)	15
N#CC1c2ccccc2C(=N)C(C#N)(C#N)C1c1ccc(Cl)cc1 (stereo unspecified)	100 (≈ 302 µM)	33	50 (≈ 151 µM)	50 (≈ 151 µM)	200 (≈ 605 µM)	100 (≈ 302 µM)	26	31	50 (≈ 151 µM)	20	33	200 (≈ 605 µM)	50 (≈ 151 µM)	20
COc1ccc(C2C(C#N)c3ccccc3C(=N)C2(C#N)C#N)cc1 (stereo unspecified)	100 (≈ 306 µM)	18	50 (≈ 153 µM)	100 (≈ 306 µM)	200 (≈ 613 µM)	100 (≈ 306 µM)	20	26	100 (≈ 306 µM)	15	31	200 (≈ 613 µM)	100 (≈ 306 µM)	19
COc1cc(-c2c(C#N)c(N)c3ccccc3c2C#N)cc(OC)c1OC	100 (≈ 278 µM)	35	50 (≈ 139 µM)	50 (≈ 139 µM)	200 (≈ 557 µM)	100 (≈ 278 µM)	28	32	50 (≈ 139 µM)	26	35	200 (≈ 557 µM)	50 (≈ 139 µM)	33
N#C/C(=C\c1ccc(Cl)cc1)c1ccccc1C#N	100 (≈ 378 µM)	20	100 (≈ 378 µM)	50 (≈ 189 µM)	200 (≈ 756 µM)	100 (≈ 378 µM)	26	20	100 (≈ 378 µM)	21	15	200 (≈ 756 µM)	50 (≈ 189 µM)	15
